According to ChEMBL document CHEMBL1150956, “Antitubercular natural products: berberine from the roots of commercial Hydrastis canadensis powder. Isolation of inactive 8-oxotetrahydrothalifendine, canadine, beta-hydrastine, and two new quinic acid esters, hycandinic acid esters-1 and -2” (1998):

These compounds were tested on Mycobacterium tuberculosis (assay: Antimicrobial activity against recombinant Mycobacterium bovis BCG expressing pMV361 lux after 5 days by luciferase assay). Settings: variant bovis BCG, 120 h.
Assay type: functional
Summary of the method: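 rBCG (pMV361 lux) in Middlebrook 7H9 broth at about 5e5 cfu/mL final inoculum. Compounds were tested at 0.1–50 µg/mL and at higher levels, with no-drug 1% DMSO growth controls. Tubes were incubated at 36 °C in ambient air. A 100 µL aliquot received 100 µL of 1 mM luciferin, and RLU were read at day 0 (within 30 min) and day 5. Inhibition was scored as a drop in luminescence.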

Row | SMILES | MIC [µg/mL]
1 | COc1c(O)ccc2c1C(=O)N1CCc3cc4c(cc3C1C2)OCO4 (stereo not given) | > 50
2 | COc1ccc2cc3[n+](cc2c1OC)CCc1cc2c(cc1-3)OCO2.[Cl-] [BERBERINE CHLORIDE] | 200
3 | COc1ccc2c(c1OC)CN1CCc3cc4c(cc3[C@@H]1C2)OCO4 [CANADINE] | > 50
4 | COc1c(OC(C)=O)ccc2c1C(=O)N1CCc3cc4c(cc3C1C2)OCO4 (stereo not given) | > 50
5 | COc1ccc2c(c1OC)C(=O)N1CCc3cc4c(cc3C1C2)OCO4 (stereo not given) | > 50
